In ChEMBL document CHEMBL4152350, “A new multifunctional hydroxytyrosol-clofibrate with hypolipidemic, antioxidant, and hepatoprotective effects” (Bioorg Med Chem Lett, 2018) one finds Activity and Ratio data, which are given here for two compounds.

Series [1] in a line: Antioxidant activity assessed as DPPH radical scavenging activity after 30 mins. Format: functional.
Series [2] concerns Mus musculus. The series is described as follows: Hepatoprotective activity in ICR mouse assessed as liver weight at 240 umol/kg/day administered po for 2 months (reference value: 1.49 +/- 0.42 g). Format: functional.
Series [3] has as its system Mus musculus. The series is described as follows: Hepatoprotective activity in ICR mouse assessed as liver coefficient at 240 umol/kg/day administered po for 2 months (reference value: 40.50 +/- 0.71 mg/g). Format: functional.
For series [4], the system named is Mus musculus. The series is described as follows: Toxicity in ICR mouse assessed as body weight at 240 umol/kg/day administered po for 2 months (reference value: 36.8 +/- 0.70 g). Format: organism-based. The note with it: in vivo.
The subject of series [5] is Mus musculus. Nature of the series: Hypolipidemic activity in Triton WR 1339-induced acute hyperlipidemic ICR mouse model assessed as decrease in plasma triglyceride levels at 240 umol/kg, ig for one week followed by Triton WR 1339 challenge on day 6 measured after 24 hrs. Format: functional. On the set-up: scale not given: the % may be the effect or the level left. A digest of the protocol: (§1)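 Acute hyperlipidemia was induced with Triton WR 1339 in mice given 240 µmol/kg intragastrically for 7 days. Plasma TG and TC are expressed as percent reduction, and plasma MDA in nmol/mL. Data are mean ± SEM, n=8, compared against the blank and model groups.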

Series [6] relates to Mus musculus. The series is described as follows: Hypolipidemic activity in Triton WR 1339-induced acute hyperlipidemic ICR mouse model assessed as decrease in total cholesterol levels in plasma at 240 umol/kg, ig for one week followed by Triton WR 1339 challenge on day 6 measured after 24 hrs. Format: functional. On the set-up: scale not given: the % may be the effect or the level left. A digest of the protocol: as §1

Series [7] has as its system Mus musculus. The series is described as follows: Hypolipidemic activity in Triton WR 1339-induced acute hyperlipidemic ICR mouse model assessed as decrease in malonaldehyde levels in plasma at 240 umol/kg, ig for one week followed by Triton WR 1339 challenge on day 6 measured after 24 hrs. Format: functional. On the set-up: scale not given: the % may be the effect or the level left. A digest of the protocol: as §1

Series [8] in a line: Antioxidant activity assessed as hydroxyl radical scavenging activity after 60 mins. Format: functional.
In series [9] the test system is Mus musculus. Nature of the series: Hepatoprotective activity in ICR mouse assessed as serum AST levels at 240 umol/kg/day administered po for 2 months (reference value: 107.25 +/- 2.77 U/L). Format: functional.
The test system of series [10] is Mus musculus. Nature of the series: Hepatoprotective activity in ICR mouse assessed as serum ALT levels at 240 umol/kg/day administered po for 2 months (reference value: 36.25 +/- 1.08 U/L). Format: functional.
For series [11], the system named is Mus musculus. Nature of the series: Hepatoprotective activity in ICR mouse assessed as serum APK levels per 100 ml at 240 umol/kg/day administered po for 2 months (reference value: 20.02 +/- 0.61 U). Format: functional.
Series [12] concerns Mus musculus. The series is described as follows: Hepatoprotective activity in ICR mouse assessed as serum TBIL levels at 240 umol/kg/day administered po for 2 months (reference value: 0.63 +/- 0.09 microM). Format: functional.
Series [13] relates to Mus musculus. The series is described as follows: Antioxidant activity in ICR mouse assessed as serum SOD levels at 240 umol/kg/day administered po for 2 months (reference value: 337.64 +/- 4.82 U/ml). Format: functional. A digest of the protocol: (§2)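 Male ICR mice (20.0 ± 2.0 g) received 240 µmol/kg/day; normal controls got an equal volume of vehicle. Commercial kits measured serum SOD, CAT and MDA and hepatic GSH and GSSG, with the GSH/GSSG ratio calculated. Groups were compared with normal and CF groups.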

Series [14] relates to Mus musculus. The series is described as follows: Antioxidant activity in ICR mouse assessed as serum MDA levels at 240 umol/kg/day administered po for 2 months (reference value: 6 +/- 0.20 microM). Format: functional. An outline of the steps: as §2
Series [15] relates to Mus musculus. The series is described as follows: Antioxidant activity in ICR mouse assessed as serum CAT levels at 240 umol/kg/day administered po for 2 months (reference value: 2.83 +/- 0.22 U/ml). Format: functional. A digest of the protocol: as §2
Series [16] has as its system Mus musculus. The series is described as follows: Antioxidant activity in ICR mouse assessed as hepatic GSH levels at 240 umol/kg/day administered po for 2 months (reference value: 43.38 +/- 4.59 microM). Format: functional. A digest of the protocol: as §2
Series [17] concerns Mus musculus. Nature of the series: Antioxidant activity in ICR mouse assessed as hepatic GSSG levels at 240 umol/kg/day administered po for 2 months (reference value: 2.91 +/- 0.31 microM). Format: functional. An outline of the steps:
as §2

The subject of series [18] is Mus musculus. Nature of the series: Antioxidant activity in ICR mouse assessed as hepatic GSH to GSSG ratio at 240 umol/kg/day administered po for 2 months (reference value: 16.4 +/- 2.34). Format: functional. An outline of the steps: as §2
Series [19] relates to Mus musculus. Nature of the series: Hepatoprotective activity in ICR mouse assessed as hepatocyte hyperplasia at 240 umol/kg/day administered po for 2 months by histopathological analysis. Format: functional, organism-based. A digest of the protocol: (§3)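 Liver slices from male ICR mice (20.0 ± 2.0 g) were examined histopathologically after 240 µmol/kg/day dosing; normal controls received the same volume of vehicle.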

For series [20], the system named is Mus musculus. Nature of the series: Hepatoprotective activity in ICR mouse assessed as hypertrophy at 240 umol/kg/day administered po for 2 months by histopathological analysis. Format: functional, organism-based. A digest of the protocol: as §3
Series [21] deals with Mus musculus. The series is described as follows: Hepatoprotective activity in ICR mouse assessed as midzonal mitosis at 240 umol/kg/day administered po for 2 months by histopathological analysis. Format: functional, organism-based. A digest of the protocol: as §3
Series [22] deals with Mus musculus. Nature of the series: Hepatoprotective activity in ICR mouse assessed as centrilobular hypertrophy at 240 umol/kg/day administered po for 2 months by histopathological analysis. Format: functional, organism-based. A digest of the protocol: as §3

The source made the active and inactive calls. The rule behind the calls is not given here.

`CC(C)(Oc1ccc(Cl)cc1)C(=O)OCCc1ccc(O)c(O)c1`: the result (in series [1]; in series [8]; in the series with Mus musculus [19]; in the series with Mus musculus [20]; in the series on Mus musculus [21]; in the series on Mus musculus [22]) was Active. Besides, the Activity in the series with Mus musculus [2] came out at 1.48 g; in the series on Mus musculus [3], 44.17 mg/g; in the series on Mus musculus [4], 33.4 g; in the series on Mus musculus [5], 30%; in the series on Mus musculus [6], 33%; in the series with Mus musculus [7], 29%. Also, the Activity with Mus musculus [9] came out at 121.37 U/L; with Mus musculus [10], 39.75 U/L; with Mus musculus [11], 17.57 U; in the series on Mus musculus [12], 0.95 µM; with Mus musculus [13], 275.2 U/ml; with Mus musculus [14], 6.44 µM. Also, the Activity is 2.04 U/ml in the series with Mus musculus [15], 22.87 µM in the series on Mus musculus [16] and 4.85 µM in the series with Mus musculus [17]. For the same compound, in the series with Mus musculus [18], the Ratio worked out at 4.1.
As to `CCOC(=O)C(C)(C)Oc1ccc(Cl)cc1` [CLOFIBRATE], the result (in series [1]; in series [8]; with Mus musculus [19]; in the series on Mus musculus [20]; with Mus musculus [21]; with Mus musculus [22]) was inactive. Moreover, the Activity turned out to be 1.77 g in the series on Mus musculus [2]; 52.12 mg/g in the series with Mus musculus [3]; 33.8 g with Mus musculus [4]; 24% in the series with Mus musculus [5]; 23% with Mus musculus [6]; 14% in the series on Mus musculus [7]. The Activity came to 157.5 U/L with Mus musculus [9]; 63.13 U/L in the series on Mus musculus [10]; 28.64 U in the series on Mus musculus [11]; 13.09 µM with Mus musculus [12]; 228.32 U/ml with Mus musculus [13]; 7.79 µM in the series with Mus musculus [14]. For the same compound, the Activity with Mus musculus [15] was 3.86 U/ml; in the series with Mus musculus [16] it was 11.6 µM; with Mus musculus [17], 6.24 µM. Besides, the Ratio in the series with Mus musculus [18] was 2.1.
